Measurements as given in the EternaBench riboswitch data.

Tested on: MS2 coat protein
Test: apparent Kd, MS2 coat protein; higher = weaker binding; RNA-MaP array; FMN 200 µM where present
How it was run: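 Green signal from SNAP-549-labelled MS2 coat protein was normalised to red-channel RNA signal and to the median Fmax of control clusters. The protein was titrated from 0.7 or 1.5 nM, doubling to 3 µM, without and then with constant ligand, over designs transcribed by stalled E. coli RNA polymerase on Illumina sequencing-chip clusters, in 100 mM Tris-HCl pH 7.5, 80 mM KCl, 4 mM MgCl2, BSA, DTT, yeast tRNA and Tween-20. The apparent Kd is the median of filtered per-cluster binding-curve fits.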

[1] = designed as: ON switch for flavin mononucleotide, no ligand
[2] = ligand present: flavin mononucleotide, designed as: ON switch for flavin mononucleotide
[3] = designed as: OFF switch for flavin mononucleotide, no ligand
[4] = ligand present: flavin mononucleotide, designed as: OFF switch for flavin mononucleotide

UGUUGUAGUACAGGAUAUGCGGUGGAUUCGGACAUGAGGAUCACCCAUGUGCCUUUAUAACGUCUGCAGAAGGGUGAAAGAACG
apparent Kd [1]: 500 nM | apparent Kd [2]: 130 nM

UAUAAACAUGAGGAUCACCCAUGUGAGGAUAUCUAAACCAGAGCGGAUCUCUGGCCCAAGAGAAGGUGCAUGGU
apparent Kd [3]: 34.6 nM | apparent Kd [4]: 146 nM

AGUGUCAUCCAGAAGGAGAUGGACAUGAGGAUCACCCAUGUUCCAUGAUCUAGGAUAUGGAUGAUACAGCUACGUUUCGUAGCA
apparent Kd [1]: 4.61 nM | apparent Kd [2]: 4.73 nM

UUUUAACAUGAGGAUCACCCAUGUGAGGAUAUCGAAAUUUAUAUUAAUAUUUAUUUAUCGAGAAGGCACAUUUU
apparent Kd [3]: 115 nM | apparent Kd [4]: 135 nM

CCAGGCUUCGAGAAGGACAUGAGGAUCACCCAUGUGCGUGUAAAACAGCCAAAAGGCUGCAUCAUGUAGGAUAUCGGAGUCUGC
apparent Kd [3]: 275 nM | apparent Kd [4]: 95.5 nM

UUACUAUAACAGAAGGGUAGAUAGUAUAUAAAUGCAGGAUAUGUUACAUGAGGAUCACCCAUGUUUCACCCACAUGAGGAUCAC
apparent Kd [3]: 28.5 nM | apparent Kd [4]: 40.7 nM

UAAAUGUGAGGAUAUUCGAUUAACUCGGAGACGAGUUGAUCGGAGAAGGCACAUGAGGAUCACCCAUGUUCCUU
apparent Kd [3]: 24.8 nM | apparent Kd [4]: 232 nM

GUGCUUGUCGGAGGAUAUGGUUACAUGAGGAUCACCCAUGUUAUGCUUGGUUACUUGUUUAGUUUCCAGAAGGUCGGUUGGUUG
apparent Kd [3]: 61.1 nM | apparent Kd [4]: 71.2 nM

UCUUAUUGCAAGGAUAUGCUUUUUAUUUCUUUUGCAGAAGGUGCAACAUGAGGAUCACCCAUGUUUCCGGGUAU
apparent Kd [3]: 24.1 nM | apparent Kd [4]: 59.5 nM

CACUGCAUGUAAGGAUAUCGACUGGAAUACAGUCGAGAAGGUACAUGAGGAUCACCCAUGUAAAUAAUAAUAAAUAAAGCAGUG
apparent Kd [3]: 15.3 nM | apparent Kd [4]: 24.4 nM

GCUCGGCCAAAAUAAAACGACGCGAAGGAUAUACACCUGGGUACUCCUACAUGAGGAUCACCCAUGUAGAAGGUCGCGGGCUUG
apparent Kd [3]: 45 nM | apparent Kd [4]: 46.4 nM

AUAUGAUAGAUAGGAUAUACAGUGGUUUUAUAAGUAGAAGGAUCAAAUGGGAAUUAUACAUGAGGAUCACCCAUGUUUUUGGAU
apparent Kd [1]: 58.6 nM | apparent Kd [2]: 40.4 nM

UUGUUAUAUGUAGGAUAUGCAUAUUAUUAUUAUGCAGAAGGACAUGAGGAUCACCCAUGUAUAUUAUUAUUAUAUAUUAUAUAU
apparent Kd [3]: 28.3 nM | apparent Kd [4]: 41.6 nM

GAGUGCUGAGGAUAUACAUGAGGAUCACCCAUGUGCUUCAGCUAGGAGACUAGCAUUGGUAGAAGGCAGUACUC
apparent Kd [3]: 11.2 nM | apparent Kd [4]: 46 nM

AGCUAUUACGAAGGAUAUUGUGACAUGAGGAUCACCCAUGUUUUCAUGAUUAAUUGUGAUCACGUCGAGAAGGUUGUACUAACA
apparent Kd [1]: 52.4 nM | apparent Kd [2]: 54.5 nM

AGCUAGUCAGGAUAUGCAUACAUGUCAAAAGACGUGAAGGGACAUGAGGAUCACCCAUGUAGAAGGGACUAGCA
apparent Kd [3]: 40.4 nM | apparent Kd [4]: 67.9 nM

CUUUUGUGAGGAUAUCAGUAGUAGAACAAUAGUACUACUACUGAGAAGGCACAUGAGGAUCACCCAUGUUCCUU
apparent Kd [3]: 16 nM | apparent Kd [4]: 35.6 nM

AGAGAAUACUCAGGAUAUCUUAAUAGAAAGAGUAGAGAAGGGAGACAUGAGGAUCACCCAUGUGAAGUCUUGAGACUACAUGGU
apparent Kd [3]: 367 nM | apparent Kd [4]: 470 nM

AAUUAGGUCACAGGAUAUACAACAACCAAUGCUGUAGAAGGGUGACACAUUCUUUGCUGACAUGAGGAUCACCCAUGUAACCAC
apparent Kd [1]: 69.3 nM | apparent Kd [2]: 11.2 nM

CUUUUGUGAGGAUAUUAGUAGUAAAAAAAUAAAAUUACUACUGAGAAGGCACAUGAGGAUCACCCAUGUUCUUC
apparent Kd [3]: 19 nM | apparent Kd [4]: 98.1 nM

GAAUUCGCAUGAGGAUAUGCUCCCGUUUCGGGAGCAGAAGGCAUGUCAUAAGACAUGAGGAUCACCCAUGUAGUUAAGAUUGAA
apparent Kd [1]: 196 nM | apparent Kd [2]: 11.3 nM

CAGUAGAUCCGAGGAUAUACAAUCCGGAAACGGUACAUGAGGAUCACCCAUGUAGAAGGCGGAUCUACAGGUACUAAAGUACCU
apparent Kd [3]: 5.56 nM | apparent Kd [4]: 8.31 nM

UGUCGGAGCAGAGGAUAUUACAUGAGGAUCACCCAUGUAUGAACCAAUAGCUGGAAACAGCAAUGUAAGAAGGCUGCUCCGCCA
apparent Kd [3]: 11.8 nM | apparent Kd [4]: 187 nM

GUGUUACAUGAGGAUCACCCAUGUUGUUGUAGAUAAGGAUAUAUGGUAACGAGAGAAAUAAUAGAAGGUAUUAGGC
apparent Kd [1]: 37 nM | apparent Kd [2]: 31.6 nM

UCAAAGCUAGGAUAUACAUGAGGAUCACCCAUGUUAUCACCCAUCGGGUCUUGCUUUUGUAGAAGGAGCAAUAA
apparent Kd [3]: 28.2 nM | apparent Kd [4]: 59.8 nM

UUUAACUGCUAGAAGGGUGACAUGAGGAUCACCCAUGUGCUAGGCGUGCAUAAGCACCCUUAGCCACAGGAUAUAGUAGUUGAC
apparent Kd [1]: 112 nM | apparent Kd [2]: 64.5 nM

UGUCGGAGCAGAGGAUAUUACAUGAGGAUCACCCAUGUAGGUACCAAUAGCUGGAAACAGCAAUGUAAGAAGGCUGCUCCGACA
apparent Kd [3]: 280 nM | apparent Kd [4]: 408 nM

AGUCGGAGCAGAGGAUAUUACAUGAGGAUCACCCAUGUAUAAAAUGGAAGCUGGAAACAGCAAUGUAAGAAGGCUGCUCCGACA
apparent Kd [3]: 64 nM | apparent Kd [4]: 296 nM

AAACAUGUCCGAGGAUAUCUGGAAACUUUUUCAAGAGAAGGCGGACAUGAGGAUCACCCAUGUCUCUCCUCAUCAAAUCCAAGU
apparent Kd [3]: 7.94 nM | apparent Kd [4]: 50.3 nM

CUCAGCUCGUCAGGAUAUACGUCACUGCUUCGGCAGUGUGGUAAGAUCACAUGAGGAUCACCCAUGUAGAAGGGACGAGCUGAC
apparent Kd [3]: 12.7 nM | apparent Kd [4]: 316 nM

UGUACGGACAUGAGGAUCACCCAUGUAACCAAGCAGUUGGUACAGGAUAUCGCUUAGUGACUGAGCGAGAAGGGUGGUUCUGCA
apparent Kd [1]: 45.2 nM | apparent Kd [2]: 62.6 nM

AAGAGCGAUUCUCCCUUCCUACAUGAGGAUCACCCAUGUACGAGAAGGCGCCGUGGAUACCACGGUGAGGAUAUCGUGCGUUAC
apparent Kd [3]: 4.55 nM | apparent Kd [4]: 5.13 nM

UUUAUUUCGGCAGGAUAUACAUGUAUAUAUAUUCCCUCAUAUCUUAUUACAUGAGGAUCACCCAUGUAGAAGGGCCUUCUUCUC
apparent Kd [3]: 206 nM | apparent Kd [4]: 160 nM

UUAUAUAGGUAGGAUAUCGAUUUUAAUUAUUUUCGAGAAGGGUCAACAUGAGGAUCACCCAUGUCAGCAUGUAU
apparent Kd [3]: 58.7 nM | apparent Kd [4]: 49.1 nM

GAUUGACAUGAGGAUCACCCAUGUGAGGAUAUCGGCCGGAUCUUGUUAGCUUCCAUCGCGAGAAGGCACAUAGG
apparent Kd [3]: 66.1 nM | apparent Kd [4]: 73.5 nM

CAAAACGAGGCAGGAUAUCAAUACAUGAGGAUCACCCAUGUGUGACGUAGGCCGGUCUUCGUGACUGAGAAGGGUCUCUAGUUA
apparent Kd [3]: 11 nM | apparent Kd [4]: 40.5 nM

GUGACGAAUGUAGGAUAUGCUGAGGAUAACUCAGCAGAAGGACAUGAGGAUCACCCAUGUAAUCCUAAUAAUAAAUAACGUCAC
apparent Kd [3]: 12.7 nM | apparent Kd [4]: 18.3 nM

CUUUUGUGAGGAUAUUAGUAGUAAAUAAAUAAUAUUACUACUGAGAAGGCACAUGAGGAUCACCCAUGUUCCUC
apparent Kd [3]: 37 nM | apparent Kd [4]: 302 nM

GGAUUGAAUGAGGAUAUCGUAUUAGGUGUAAUGCGAGAAGGCAUGACAUGAGGAUCACCCAUGUAGUGUGGGUU
apparent Kd [3]: 509 nM | apparent Kd [4]: 772 nM

CCCGUGUUAGGAUAUACGGCACACCCACAAACGGGUAUAUAGUAGAAGGAACAUGAGGAUCACCCAUGUAAAAC
apparent Kd [3]: 20.2 nM | apparent Kd [4]: 46.5 nM

GUAAUAAAGAUCCAAUUAUACUACAUGAGGAUCACCCAUGUGCAGGAUAUCGAGAGUUUAUAAUUCGAGAAGGGCAAAUUCAUU
apparent Kd [3]: 73 nM | apparent Kd [4]: 159 nM

AUCAUGUAAGGAUAUCUUAUAUGGAUCUUCGGAUCAAGUUAAGAGAAGGUACAUGAGGAUCACCCAUGUAUAAC
apparent Kd [3]: 23.2 nM | apparent Kd [4]: 35.8 nM

GGUGGUGUCCGAGGAUAUCGUUAGGCGUUGUUGCGAGAAGGCGGACAUGAGGAUCACCCAUGUUUGAUGAAAGAGGAGGUUGUG
apparent Kd [3]: 98.5 nM | apparent Kd [4]: 123 nM

CGUAUAUGGGAGAAGGCAUGUCCCAAAGGGCUAUGAGGAUAUCCUAAGUGUACGCUUUGCGACAUGAGGAUCACCCAUGUAGCA
apparent Kd [1]: 10.5 nM | apparent Kd [2]: 6.36 nM

AAUCCACAUGAGGAUCACCCAUGUGAGGAUAUGAUACUAUGUACUUCGGUACAUAGUAUCAGAAGGCACAAAGG
apparent Kd [3]: 54.8 nM | apparent Kd [4]: 99.6 nM

GCAGACGUAGUGAGGAUAUGCUCUACCUCGGUAGAGCAGAAGGCACAUGAGGAUCACCCAUGUGGCUCCUCUGC
apparent Kd [3]: 16.2 nM | apparent Kd [4]: 25.1 nM

UGUCGGAGCAGAGGAUAUUACAUGAGGAUCACCCAUGUGGAAGAACCAAGCUGGAAACAGCAAUGUAAGAAGGCUGCUCCGACA
apparent Kd [3]: 1010 nM | apparent Kd [4]: 467 nM

GCAUACAUUCGAGGAUAUCGGUGAACAAAUUAACGAGAAGGCGAUAGAAUGUUUAAUCUUAUAAACAUGAGGAUCACCCAUGUA
apparent Kd [1]: 35.2 nM | apparent Kd [2]: 25.2 nM

GCCUGCUGGCGAGGAUAUUCUGUGAGGUUCCGGCUCGUGUCUGUUACAUGAGGAUCACCCAUGUGGGAGAAGGUGUCUGUGGCC
apparent Kd [3]: 6.15 nM | apparent Kd [4]: 6.13 nM

AUCAGCUCGUCAGGAUAUACGUCACUGCUUCAGCAGUGUGGUAAGAUCACAUGAGGAUCACCCAUGUAGAAGGGACGAGCUGAU
apparent Kd [3]: 14.1 nM | apparent Kd [4]: 268 nM

UUUUAACAUGAGGAUCACCCAUGUGAGGAUAUCGAUUUUUUUAUUAAUAUUAAUAAAACGAGAAGGCACAUUUU
apparent Kd [3]: 76.2 nM | apparent Kd [4]: 75.9 nM

CUCAAACAUGAGGAUCACCCAUGUGUUGUCGUGGGAGGAUAUCCCAGUUCGGUGGCGUCGGGAGAAGGCCUAUGUC
apparent Kd [1]: 141 nM | apparent Kd [2]: 64.7 nM

AAAAAACAUGAGGAUCACCCAUGUGAGGAUAUAGGAAAAAAAAAAAAAAAAAAAAAAACUAGAAGGCACAAAAA
apparent Kd [3]: 55.4 nM | apparent Kd [4]: 74.6 nM

CAAUUGGCACAGAAGGGUGACAUGAGGAUCACCCAUGUAGCGUGGUACUCAGGAGGAACCACGCCACAGGAUAUGUGCGGGCAC
apparent Kd [1]: 30.3 nM | apparent Kd [2]: 38.8 nM

UUUUUGUAAGAGAAGGAGGACUUCAUGAGGAUCACCCAUGUGUUAGUACUUAGGAUAUUUGACAACAUGAGGAUCACCCAUGUC
apparent Kd [1]: 72 nM | apparent Kd [2]: 70.1 nM
